From ChEMBL document CHEMBL4513216, “Probing the Open Global Health Chemical Diversity Library for Multistage-Active Starting Points for Next-Generation Antimalarials” (ACS Infect Dis, 2020)

assay: Toxicity liver stage against HepG2, at 10uM; assay type: cell-based; design: test concentration 10 uM, cell line HepG2-A16-CD81EGFP; details: human, HepG2-A16-CD81EGFP cells; read-out: INHIBITION
Procedure, shortened: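 Uninfected HepG2-A16-CD81EGFP cells, 3 × 10^3 per well, 1536-well, plated on prespotted compound at 10 μM final, parasite-free screening media added to match infected plates; puromycin 10 μM positive, DMSO 0.5% negative; run in parallel with 48 h PbLuc assay at 37 °C, 5% CO2; viability by CellTiter-Glo luminescence, normalized to controls.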

Q: For Cc1noc(C)c1CCC(=O)N1CCCCC1CNS(C)(=O)=O (stereo unspecified), which cytotoxicity at 10 µM is on record?
A: 8.71%

Q: Which cytotoxicity at 10 µM does the source give for COCc1ccc(C(=O)N2CCCN(Cc3ccc(F)cc3)CC2)s1 here?
A: -1.78%

Q: For Cc1ccc(-c2nnc(CNCCn3cc(C)cn3)o2)cc1, which cytotoxicity at 10 µM is on record?
A: -12.1%

Q: Which cytotoxicity at 10 µM does the source give for CNc1nc2c(s1)C(c1ccc(F)cc1Cl)CC(=O)N2 (stereo unspecified) here?
A: 4.12%

Q: For CCN(CC)C(CNS(=O)(=O)c1ccc(C(=O)NC)cc1)c1ccco1 (stereo unspecified), which cytotoxicity at 10 µM is on record?
A: 4.62%

Q: For CC(C)N(C)Cc1nnc2n1CCN(S(=O)(=O)C1CC1)CC2, which cytotoxicity at 10 µM is on record?
A: -1.13%

Q: With CCOc1ccccc1NC(=O)N(CCO)Cc1ccsc1 as the compound, how does the cytotoxicity at 10 µM read?
A: 0.633%

Q: For Cn1cc(CN2CCc3ccc(=O)n(Cc4ccncc4)c3CC2)cn1, which cytotoxicity at 10 µM is on record?
A: 3.97%

Q: Which cytotoxicity at 10 µM does the source give for CC(C)(C)OC(=O)NCCC(=O)N(CCC#N)Cc1ccco1 here?
A: 3.12%

Q: For O=C(NCCCn1ccnc1)N1CCN(c2cccs2)CC1, which cytotoxicity at 10 µM is on record?
A: -2.53%

Q: Which cytotoxicity at 10 µM does the source give for CC(C)c1cc2c(O)nc(CSCC(=O)NCc3ccccn3)nc2s1 here?
A: -5.29%

Q: Which cytotoxicity at 10 µM does the source give for CNc1nc(C)cc(N2CCC(C(=O)O)(n3ccc(C(C)C)n3)CC2)n1 here?
A: 1.52%

Q: With Cc1ncsc1C(=O)N1CCCC1c1c(C)nn(C)c1Cl (stereo unspecified) as the compound, how does the cytotoxicity at 10 µM read?
A: -1.9%

Q: Which cytotoxicity at 10 µM does the source give for Cc1ccccc1N1CCCN(C(=O)CCCn2ccnc2C)CC1 here?
A: -3.3%

Q: Which cytotoxicity at 10 µM does the source give for COc1ccc(CNC(C)Cn2cccn2)c(OC)c1OC (stereo unspecified) here?
A: -8.17%

Q: With Nc1nc(CCCNC(=O)c2ccc(C3CCCNC3)cc2)cs1 (stereo unspecified) as the compound, how does the cytotoxicity at 10 µM read?
A: 2.77%

Q: With O=C(Cc1cc(F)cc(Cl)c1)N[C@@H]1CCNC[C@H]1O as the compound, how does the cytotoxicity at 10 µM read?
A: -3.66%

Q: With CNc1cc(CNC(=O)c2ccncc2)nc(-c2ccncc2)n1 as the compound, how does the cytotoxicity at 10 µM read?
A: -7.16%

Q: For O=c1n(CC2COCCO2)nc(CC2CCNCC2)n1-c1ccccc1 (stereo unspecified), which cytotoxicity at 10 µM is on record?
A: -3.41%

Q: Which cytotoxicity at 10 µM does the source give for Cc1ccc2c(c1)c(CNC(C)Cn1ccnc1)nn2C (stereo unspecified) here?
A: -6.14%

Q: Which cytotoxicity at 10 µM does the source give for CN(Cc1cc2n(n1)CCN(C(=O)c1cccnc1)C2)Cc1nccs1 here?
A: 1.2%

Q: Which cytotoxicity at 10 µM does the source give for Fc1ccc(CN2CCC3(CC2)CCN(c2ncccn2)CC3)cc1 here?
A: -73.7%

Q: Which cytotoxicity at 10 µM does the source give for NC(=O)Cn1cc(NC(=O)N2CCN(c3ccccc3)CC2)cn1 here?
A: -8.45%

Q: Which cytotoxicity at 10 µM does the source give for COc1cccc([C@@H]2CCN(Cc3cccc(C)n3)C[C@H]2O)c1 here?
A: 2.22%

Q: For CCCS(=O)(=O)NCc1cccnc1OCc1ccccc1, which cytotoxicity at 10 µM is on record?
A: 13%

Q: For CC(C)c1nnc2n1CCN(CC(=O)Nc1nncs1)C2, which cytotoxicity at 10 µM is on record?
A: -4.02%

Q: For Cc1cncc(C(=O)N(c2ccc(F)cn2)C2CCOCC2)c1, which cytotoxicity at 10 µM is on record?
A: 0.0591%

Q: With CCN(CC1CN(Cc2cccc(C#N)c2)CCO1)c1cccnn1 (stereo unspecified) as the compound, how does the cytotoxicity at 10 µM read?
A: 17%

Q: For CN([C@@H]1CCC[C@@H](n2ccnc2)[C@@H]1O)S(=O)(=O)c1cn(C)cn1, which cytotoxicity at 10 µM is on record?
A: 0.57%

Q: For CCOc1ccc(C2SCC(=O)Nc3c2c(=O)[nH]n3C(CC)CC)cc1 (stereo unspecified), which cytotoxicity at 10 µM is on record?
A: 6.5%

Q: Which cytotoxicity at 10 µM does the source give for Cc1nn(C)c(Oc2cccc(F)c2)c1NC(=O)C1CCOCC1 here?
A: -3.91%

Q: Which cytotoxicity at 10 µM does the source give for Cc1cnn(CC2CCCN2Cc2c(C)noc2C)c1 (stereo unspecified) here?
A: -15.8%

Q: For CC(Cn1cccn1)NCc1csc(-c2ccccc2F)n1 (stereo unspecified), which cytotoxicity at 10 µM is on record?
A: -7.71%

Q: For N#Cc1cccc(S(=O)(=O)N(CC2CCC2)c2cn[nH]c2)c1, which cytotoxicity at 10 µM is on record?
A: 10.9%

Q: Which cytotoxicity at 10 µM does the source give for CNCCc1nc2cc(F)ccc2[nH]1 here?
A: 22%

Q: Which cytotoxicity at 10 µM does the source give for O=C(NC1CCS(=O)(=O)C1)c1cn(C2CC2)c(=O)c2ccccc12 (stereo unspecified) here?
A: -5.65%

Q: With COc1c(C)cnc(CN2CCOC(Cn3cc(C)cn3)C2)c1C (stereo unspecified) as the compound, how does the cytotoxicity at 10 µM read?
A: -14.7%

Q: Which cytotoxicity at 10 µM does the source give for O=C(NCCNc1cc(N2CCCC2)ncn1)c1cnccn1 here?
A: -46.3%

Q: With CC(C)c1ccc(N2CCc3onc(-c4ccc(F)c(F)c4)c3C2)nn1 as the compound, how does the cytotoxicity at 10 µM read?
A: 0.324%

Q: Which cytotoxicity at 10 µM does the source give for c1ccc(CN2CCN(Cc3cscn3)CC2)cc1 here?
A: -2.69%

Q: Which cytotoxicity at 10 µM does the source give for CCOCC(O)CN1CCN(C(=O)c2cccnc2OC)CC1 (stereo unspecified) here?
A: -4.71%

Q: With CN(Cc1ccc(Cl)s1)C(=O)NCCC(=O)N1CCCCCC1 as the compound, how does the cytotoxicity at 10 µM read?
A: -0.691%

Q: With O=C(c1cscn1)N1CCc2ncc(Cn3cncn3)n2CC1 as the compound, how does the cytotoxicity at 10 µM read?
A: -68.9%

Q: With Cc1nc(CN2C(=O)COC3(CCN(Cc4ccco4)CC3)C2C)cs1 (stereo unspecified) as the compound, how does the cytotoxicity at 10 µM read?
A: -13.5%

Q: With Cn1cc(C2CCCN2Cc2csc(C(C)(C)C)n2)cn1 (stereo unspecified) as the compound, how does the cytotoxicity at 10 µM read?
A: -4.87%

Q: For Cc1cc(C)c(CNC(=O)N2CCC(N3CCNC3=O)CC2)c(C)c1, which cytotoxicity at 10 µM is on record?
A: -2.22%
